Experimental data pooled from the literature.
Compare with care: the assays were run in different laboratories.
Cell line: PC-3
Read-out: cell growth or viability

Structure (SMILES)	technique	time	IC50
CCN(CC)CCCn1cccc1/C=N/NC(=O)Nc1cc2c(Nc3ccc(F)c(Cl)c3)ncnc2cc1O[C@H]1CCOC1	MTT	72 h	2240 nM
CC(C)c1cc(-c2n[nH]c(=O)n2-c2ccc3c(ccn3C)c2)c(O)cc1O	imaging	24 h	138 nM
COc1ccc(/C=C/c2cc(C)no2)cc1	MTT	72 h	> 100000 nM
Cc1cc(C)cc(COc2cc3c(cc2OCc2cc(C)cc(C)c2)[C@H]2C[C@](O)(Cc4cn(Cc5ccc(NC(=O)/C=C/CN(C)C)cc5)nn4)C[C@H](C)N2CC3)c1	MTT		345 nM
COCCCOc1ccnc(COc2ccc(NC(=O)Nc3cc(F)cc(F)c3)cc2)c1C	MTT	72 h	> 100000 nM
Cc1ccc(C(=O)O)c(NC(=O)c2ccc(N)cc2)c1	MTT		> 120000 nM
CCN(CC)C/C=N/NC(=O)Nc1cc2c(Nc3ccc(F)c(Cl)c3)ncnc2cc1O[C@H]1CCOC1	MTT	72 h	580 nM
Cc1cc(C)cc(COc2cc3c(cc2OCc2cc(C)cc(C)c2)[C@H]2C[C@](O)(Cc4cn(CC56CC7CC(CC(C7)C5)C6)nn4)C[C@H](C)N2CC3)c1	MTT		143 nM
CC(C)c1n[nH]c2c(Nc3ccccc3)nc(CNCc3ccccc3)cc12	MTS	48 h	5800 nM
COc1c(C)cnc(COc2ccc(NC(=O)Nc3ccc(Cl)c(C(F)(F)F)c3)cc2)c1C	MTT	72 h	> 100000 nM
c1ccc(CNCc2cc3c(-c4ccccc4)n[nH]c3c(Nc3ccccc3)n2)cc1	MTS	48 h	3900 nM
Cc1cc(C)cc(COc2cc3c(cc2OCc2cc(C)cc(C)c2)[C@H]2C[C@](O)(Cc4cn(Cc5ccc(S(C)(=O)=O)cc5)nn4)C[C@H](C)N2CC3)c1	MTT		223 nM
COc1ccnc(COc2ccc(NC(=O)Nc3cc(F)cc(F)c3)cc2)c1OC	MTT	72 h	> 100000 nM
CCOC(=O)c1[nH]cc2c1NC1=C(C(=O)CCC1)[C@H]2c1cccc(Oc2nc3ccccc3[nH]2)c1	ATP luminescence	72 h	> 10000 nM
C[C@H]1[C@@H](O)O[C@@H]2O[C@@]3(C)CC[C@H]4[C@H](C)CC[C@@H]1[C@@]24OO3	CCK-8	48 h	> 50000 nM
O=C(/C=C/c1ccc(CN(CCO)CCc2c[nH]c3ccccc23)cc1)NO	resazurin	72 h	71 nM
O=C(N/N=C/c1cccn1CCN1CCOCC1)Nc1cc2c(Nc3ccc(F)c(Cl)c3)ncnc2cc1O[C@H]1CCOC1	MTT	72 h	4270 nM
CC(C)C[C@H](NC(=O)[C@H](Cc1ccccc1)NC(=O)c1cnccn1)B(O)O	ATP luminescence		12 nM
COc1cc(Nc2nc(CNCc3ccccc3)cc3c(-c4ccccc4)n[nH]c23)cc(OC)c1OC	MTS	48 h	4300 nM
O=C(/C=C/c1ccc2ncn(Cc3ccccc3)c(=O)c2c1)NO	SRB	48 h	1540 nM

Structure (SMILES)	technique	time	IC50
COc1cc2ncnc(Nc3ccc(F)c(Cl)c3)c2cc1NC(=O)N/N=C/c1cccn1CCCN1CCN(C)CC1	MTT	72 h	660 nM
O=C(/C=C/c1ccc2ncn(Cc3ccccc3F)c(=O)c2c1)NO	SRB	48 h	639 nM
Cc1cc(C)cc(COc2cc3c(cc2OCc2cc(C)cc(C)c2)[C@H]2C[C@](O)(Cc4cn(Cc5ccncc5)nn4)C[C@H](C)N2CC3)c1	MTT		167 nM
CN(C)CCn1cccc1/C=N/NC(=O)Nc1cc2c(Nc3ccc(F)c(Cl)c3)ncnc2cc1O[C@H]1CCOC1	MTT	72 h	3840 nM
Cc1cc(C)cc(COc2cc3c(cc2OCc2cc(C)cc(C)c2)[C@H]2C[C@](O)(Cc4cn(CC5CCCCC5)nn4)C[C@H](C)N2CC3)c1	MTT		384 nM
COc1cc2ncnc(Nc3ccc(F)c(Cl)c3)c2cc1NC(=O)N/N=C/c1cccn1CCN1CCOCC1	MTT	72 h	820 nM
COCCCOc1ccnc(COc2ccc(NC(=O)Nc3ccc(F)cc3)cc2)c1C	MTT	72 h	> 100000 nM
N=C(Nc1ccccc1)c1cc2c(-c3ccccc3)n[nH]c2c(Nc2ccccc2)n1	MTS	48 h	1200 nM
COc1ccc(NC(=O)Nc2ccc(OCc3nccc(OCC(F)(F)F)c3C)cc2)cc1	MTT	72 h	89100 nM
Cc1cc(C)cc(COc2cc3c(cc2OCc2cc(C)cc(C)c2)[C@H]2C[C@](O)(Cc4cn(Cc5cc(C(F)(F)F)cc(C(F)(F)F)c5)nn4)C[C@H](C)N2CC3)c1	MTT		406 nM
COCCCOc1ccnc(COc2ccc(NC(=O)Nc3ccc(Cl)c(C(F)(F)F)c3)cc2)c1C	MTT	72 h	> 100000 nM
CN1CCN(CCn2cccc2/C=N/NC(=O)Nc2cc3c(Nc4ccc(F)c(Cl)c4)ncnc3cc2O[C@H]2CCOC2)CC1	MTT	72 h	1890 nM
C/C=C/C(=O)Nc1ccc(Cn2cc(C[C@@]3(O)C[C@@H]4c5cc(OCc6cc(C)cc(C)c6)c(OCc6cc(C)cc(C)c6)cc5CCN4[C@@H](C)C3)nn2)cc1	MTT		364 nM
COc1ccc(NC(=O)Nc2ccc(OCc3nccc(OC)c3OC)cc2)cc1	MTT	72 h	46400 nM
COc1ccc2c(N(C)c3ccc(/C(C)=N/OCCN)cc3)c3c(Cl)coc3nc2c1	trypan blue	72 h	1590 nM
Cc1c(OCC(F)(F)F)ccnc1COc1ccc(NC(=O)Nc2ccc(F)cc2)cc1	MTT	72 h	60200 nM
COc1ccc2c(c1OC)C(=O)O[C@@H]2[C@H]1c2c(c(Br)c3c(c2OC)OCO3)CCN1C	MTT	48 h	182000 nM
Cc1ccc(Cn2cc(C[C@@]3(O)C[C@@H]4c5cc(OCc6cc(C)cc(C)c6)c(OCc6cc(C)cc(C)c6)cc5CCN4[C@@H](C)C3)nn2)cc1	MTT		375 nM
COc1cc2ncnc(Nc3ccc(F)c(Cl)c3)c2cc1NC(=O)N/N=C/c1cccn1CCN(C)C	MTT	72 h	1250 nM
COC1=CC(=O)N(C(=O)[C@@H](CCC(Cl)(Cl)Cl)NC(=O)C(C)(C)C)[C@@H]1CCC(Cl)(Cl)Cl	resazurin	72 h	13000 nM
